# Source: PubChem BioAssay
# L major viab: reduces viability of Leishmania major promastigotes; resazurin fluorescence viability; inhibition, % at 10 µM; hit rate 9% among 200,000; AID 1063; in the data active = inhibition above about 50%;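 also: promastigotes grown with compound for 44 hours at 28 °C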
# HSF1 inh: HSF1 inhibition; NIH3T3-HGL HSE-luciferase, MG132-induced, luminescence 8 h; stronger effect = lower value; activity change, negative = inhibition, % at 7.5 µM (by protocol); hit rate 0.77% among 300,000;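 active = more than half of replicate wells show activity change below -50%, luminescence cut by over half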;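 also: luciferase reports HSF-1 transcriptional activity via heat shock element; 0% = median of DMSO wells and -100% = zero luminescence signal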
# HSF1 activator: increases HSF-1 driven luciferase reporter signal. NIH3T3-HGL HSF-1 luciferase reporter, MG132, 8 h; 100% = twice DMSO control signal. activation, % at 9 µM. hit rate 1.7% among 300,000. AID 504408;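 active = mean replicate activation of at least 50% with a set share of replicates each reaching 50%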;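 also: 0% = median of the neutral control wells and 100% = twice that signal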
# T cruzi inh: T. cruzi replication inhibition | inhibition, % (concentration not given with the values) | hit rate 1.4% among 300,000 | AID 1885 | T. cruzi beta-gal in NIH3T3, luminescence, 90 h;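 active = mean inhibition across valid replicates above about 55%, limit read from the data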;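 also: signal also drops with host cell toxicity which is not excluded here; 0% = plate median of DMSO wells and 100% = zero luminescence signal; higher percent means less beta-gal luminescence so fewer parasites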
#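 Read-out: Parasite load inhibition, % | Test system: Mouse NIH/3T3 fibroblasts infected with β-gal-expressing T. cruzi Tulahuen C4 | Amount: 5,000 cells/well | Medium: DMEM, 2% fetal bovine serum | Signal: GalScreen β-gal luminescence, detergent lysis, 60 min | Timing: 3 h attach, ≥90 h co-culture | Also added: Tulahuen C4 trypomastigotes, 5000/well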
# Hsp70 act: Hsp70 transcriptional activation, primary screen; HeLa Hsp70 promoter luciferase reporter, luminescence; scaled: vehicle 0, proteasome-inhibitor control 100%; hit rate 0.04% among 200,000; activation, % at 10 µM; AID 1203;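 active = activation above the mean across all tested compounds plus 3 SD, cutoff set per campaign, cut at about 5.5% in these data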;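 also: 100% = MG132 at 30 µM as the positive control and 0% = DMSO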
# * marks the source's active call; other numbers are inactive results; ? = inconclusive; . = no result shown. Only a selection was taken, and hits are over-represented in it overall.
SMILES,L major viab,HSF1 inh,HSF1 activator,T cruzi inh,Hsp70 act
CCC(=O)N(Cc1c(C)nn(-c2ccccc2)c1Cl)c1ccc(Cl)cc1,65*,2,4,9,0
Cc1c(N=C2C=C(Br)C(=O)C(Br)=C2)c(=O)n(-c2ccccc2)n1C,-2,.,.,.,0
Cc1cccc(/C=N/NC(=O)c2cc(-c3cccnc3)nc3ccccc23)c1,26,3,-16,-3,0
Cc1ccc(SCc2nc(N)nc(Nc3ccccc3C)n2)c(C)c1,60*,1,-7,23,0
O=C(CNC(=O)c1ccccc1Br)N/N=C/c1ccccc1O,2,8,25,-3,0
CCn1cc(C(=O)Nc2ccccc2)c(=O)c2ccc(C)nc21,-3,3,19,7,0
COc1ccc2cc3cc(C(=O)Nc4ccc5c(c4)OCCO5)oc3nc2c1,100*,0,-8,21,0
CCn1nc(C)cc1C(=O)Sc1cccc(Br)c1,.,-1,-14,13,.
CCCN(CCC)S(=O)(=O)c1ccc(C(=O)Nc2nnc(-c3cccc(OC)c3)o2)cc1,98*,-7,-11,54,0
Cc1ccc2c(c1)c1c3n2CCN(C=O)C3CCC1 (centres undefined),.,-3,-24,-1,.
CCCC(=O)OCC(=O)NCc1ccc(Cl)cc1,-15,0,3,10,0
CC(=O)Nc1ccc(NC(=O)CN(c2ccc(C34CC5CC(CC(C5)C3)C4)cc2)S(C)(=O)=O)cc1,0,13,-2,53,0
Nc1c(S(=O)(=O)c2cccs2)c2nc3ccccc3nc2n1/N=C/c1cccc(O)c1,58*,16,19,36,0
COc1ccc(S(=O)(=O)N2CCN(C(=O)c3ccc([N+](=O)[O-])o3)CC2)cc1,.,-2,3,56*,.
Cc1cc(CN2CCCC(CNC(=O)c3ccc(F)cc3)C2)cc(C)c1O (centres undefined),12,1,24,48,0
Cc1ccc2c(c1)N=C(c1ccccc1)CC(C(Cl)Cl)=N2,.,43,61*,0,.
Cc1nc(SCC(=O)c2cccs2)c2oc3ccccc3c2n1,4,33,51*,11,1
COc1ccccc1/C=C/C(=O)Nc1cccc(C(C)=O)c1,10,16,20,19,0
CSc1ccc(-c2nnn(Cc3ccc(Br)cc3)n2)cc1,-9,31,41,7,0
COc1ccccc1N1CCN(CCCCCCOc2ccc(F)cc2)CC1,22,-4,2,26,0
CCCNC(=O)c1nn2c(C(F)(F)F)cc(-c3ccccc3)nc2c1Cl,.,-6,-7,9,.
COc1c(/C=N/Nc2ccc([N+](=O)[O-])cc2[N+](=O)[O-])c(C)nn1-c1ccccc1,1,0,-14,-3,0
O=C(c1ccc(F)cc1)C(CN1CCOCC1)c1ccccc1 (centres undefined),101*,6,11,58*,0
O=C(c1cc(-c2ccccc2)nc2ccccc12)N1CCc2ccccc2C1,58*,1,8,0,0
COc1cccc(NC(=O)NCCC2=CCCCC2)c1,11,19,46,-1,2
SMILES,L major viab,HSF1 inh,HSF1 activator,T cruzi inh,Hsp70 act
COc1ccc(-n2cc(CNCCCn3ccnc3)c(-c3cccc(F)c3)n2)cc1,100*,-2,9,30,0
O=C(c1cc(Br)c[nH]1)N1CCSCC1,.,-84*,-86,-4,.
c1cnc2ccc(C(c3nnnn3C3CCCC3)N3CCN(c4nc5ccccc5s4)CC3)cc2c1 (centres undefined),89*,.,.,.,0
Cc1ccc2cc(CN(Cc3ccc4c(c3)OCO4)Cc3nnnn3Cc3ccco3)c(=O)[nH]c2c1C,68*,8,-7,41,0
COC(=O)C1=C(O)/C(=C\c2sccc2C)N=C1C,54*,-9,-21,-10,0
O=C(CN1C(=O)N/C(=C\c2ccccc2OCc2ccc(C(=O)O)cc2)C1=O)Nc1ccccc1F,.,0,-10,-5,.
CC(=O)Nc1ccc(NC(=O)C2CCCN(C(=O)c3ccc(Cl)cc3)C2)cc1 (centres undefined),4,-1,12,-19,0
COc1ccc(OC)c(-c2csc(NC(=O)c3ccc4c(c3)OCO4)n2)c1,-6,16,36,16,0
Nc1nc2n(n1)C(c1cccc(Br)c1)CC(c1ccc(F)cc1)N2 (centres undefined),93*,-7,-4,5,0
CCOC(=O)c1csc(Nc2nc3ccc(F)cc3s2)n1,95*,15,8,?,0
CC(C)(C)n1nnnc1C(c1cccs1)N1CCN(c2ccccc2)CC1 (centres undefined),6,5,-6,-7,0
O=C(N/N=C/c1ccccn1)c1cc(-c2ccc(Cl)cc2)nc2ccccc12,98*,113,147*,44,-1
COC(=O)C1=CN(Cc2ccc(OC)cc2)C=C(C(=O)OC)C1c1cc(OC)c(OC)c(OC)c1,.,11,-1,37,.
COc1ccc(CC(=O)Oc2ccc(C)cc2Br)cc1OC,.,5,13,-3,.
CCOc1cc(/C=C/C(=O)OCC(=O)NC2CCS(=O)(=O)C2)ccc1OCc1ccccc1 (centres undefined),11,-3,8,6,0
COc1ncnc2sc(-c3ccccc3)cc12,-5,26,38,-14,0
COc1ccc(C(=O)Nn2c(SCC(=O)N3CCC(C)CC3)nc3ccccc3c2=O)cc1,-9,-66*,-73,0,0
O=C1CC(/C=C/c2ccco2)=Nc2ccccc2N1,-1,5,13,5,0
COc1cccc(NC(=S)NNC(=O)C(C)n2nc(C)c([N+](=O)[O-])c2C)c1 (centres undefined),-8,4,7,-7,0
O=C(/C=C/c1ccccn1)c1cc(Br)ccc1O,.,10,10,-5,.
COc1ccc(C(=O)/C=C/C(=O)N(CC(=O)NC2CCCCC2)Cc2ccccc2)c(O)c1,44,132,170*,60*,0
N=c1n(CCN2CCOCC2)c2ccccc2n1CC(=O)c1ccc(Cl)c(Cl)c1,66*,5,-2,2,0
COc1cccc(OC)c1-c1nn2c(-c3cc(-c4ccccc4)n[nH]3)nnc2s1,61*,-1,9,41,0
COc1cc2c(cc1OC)C(c1cc3cccc(C)c3[nH]c1=O)N(C(=O)c1ccco1)CC2 (centres undefined),.,-2,12,58*,.
Cc1nc2ccccc2c2oc(C(=O)N3CC(C)CC(C)C3)cc12 (centres undefined),.,-6,0,16,.
